Measurements: article PMC3822625 (Journal of Cellular and Molecular Medicine, 2010)

Tests used:
[1] = target: P-gp expressed in porcine capillaries (Sus scrofa, UniProt K7GMM7); experiment: NBD-CSA transport in porcine brain capillaries; format: cell-based; conditions: confocal microscopy, result in words
In short: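 Porcine brain capillaries incubated with test compound and the fluorescent P-gp substrate NBD-CSA. Transport into the capillary lumen imaged by confocal microscopy (transmitted light, fluorescence, overlay) and quantified by fluorospectrometry. Negative-control capillaries stained with NBD-CSA only, same time course.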

[2] = test system: Tg(fli1:EGFP) zebrafish embryos; experiment: Zebrafish embryo in vivo angiogenesis assay
P-gp = P-gp (Homo sapiens, UniProt P08183); experiment: Calcein-AM assay by flow cytometry in CEM/ADR5000 cells; conditions: CCRF-CEM and CEM/ADR5000 cells, result in words
Sequence of P-gp (P08183 whole entry): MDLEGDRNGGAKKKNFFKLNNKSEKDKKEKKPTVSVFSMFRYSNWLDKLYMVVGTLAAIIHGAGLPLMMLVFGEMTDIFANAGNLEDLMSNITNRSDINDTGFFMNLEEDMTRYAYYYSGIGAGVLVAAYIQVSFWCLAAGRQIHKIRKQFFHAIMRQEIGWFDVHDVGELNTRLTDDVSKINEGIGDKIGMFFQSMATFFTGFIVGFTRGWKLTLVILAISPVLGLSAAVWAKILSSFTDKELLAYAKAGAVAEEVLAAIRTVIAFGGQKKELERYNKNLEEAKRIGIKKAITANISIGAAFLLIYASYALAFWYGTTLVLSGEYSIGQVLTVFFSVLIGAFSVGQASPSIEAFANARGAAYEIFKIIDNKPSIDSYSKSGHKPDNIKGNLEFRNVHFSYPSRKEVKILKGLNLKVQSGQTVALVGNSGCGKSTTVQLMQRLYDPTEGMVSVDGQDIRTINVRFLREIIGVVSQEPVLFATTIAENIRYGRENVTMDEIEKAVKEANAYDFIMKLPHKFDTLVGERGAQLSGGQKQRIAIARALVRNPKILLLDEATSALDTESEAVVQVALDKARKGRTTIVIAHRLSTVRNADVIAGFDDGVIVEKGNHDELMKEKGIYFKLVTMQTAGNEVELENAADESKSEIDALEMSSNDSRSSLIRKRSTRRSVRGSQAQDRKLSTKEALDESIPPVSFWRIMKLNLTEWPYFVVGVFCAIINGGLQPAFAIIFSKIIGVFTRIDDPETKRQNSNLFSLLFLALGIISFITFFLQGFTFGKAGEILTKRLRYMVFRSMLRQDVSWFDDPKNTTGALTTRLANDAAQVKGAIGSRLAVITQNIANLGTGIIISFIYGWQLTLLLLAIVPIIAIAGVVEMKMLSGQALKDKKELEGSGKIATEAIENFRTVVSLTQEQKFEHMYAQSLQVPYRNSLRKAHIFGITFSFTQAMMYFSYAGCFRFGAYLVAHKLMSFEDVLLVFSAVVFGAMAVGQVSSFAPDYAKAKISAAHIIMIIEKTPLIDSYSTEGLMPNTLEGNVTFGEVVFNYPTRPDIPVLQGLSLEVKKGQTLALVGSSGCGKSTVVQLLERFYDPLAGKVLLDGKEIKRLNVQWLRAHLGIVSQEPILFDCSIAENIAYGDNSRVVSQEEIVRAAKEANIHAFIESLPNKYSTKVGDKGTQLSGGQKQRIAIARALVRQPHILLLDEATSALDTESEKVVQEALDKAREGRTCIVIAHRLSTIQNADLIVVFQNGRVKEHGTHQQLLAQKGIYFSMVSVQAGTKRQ

Sequence of P-gp expressed in porcine capillaries (K7GMM7 1-1248): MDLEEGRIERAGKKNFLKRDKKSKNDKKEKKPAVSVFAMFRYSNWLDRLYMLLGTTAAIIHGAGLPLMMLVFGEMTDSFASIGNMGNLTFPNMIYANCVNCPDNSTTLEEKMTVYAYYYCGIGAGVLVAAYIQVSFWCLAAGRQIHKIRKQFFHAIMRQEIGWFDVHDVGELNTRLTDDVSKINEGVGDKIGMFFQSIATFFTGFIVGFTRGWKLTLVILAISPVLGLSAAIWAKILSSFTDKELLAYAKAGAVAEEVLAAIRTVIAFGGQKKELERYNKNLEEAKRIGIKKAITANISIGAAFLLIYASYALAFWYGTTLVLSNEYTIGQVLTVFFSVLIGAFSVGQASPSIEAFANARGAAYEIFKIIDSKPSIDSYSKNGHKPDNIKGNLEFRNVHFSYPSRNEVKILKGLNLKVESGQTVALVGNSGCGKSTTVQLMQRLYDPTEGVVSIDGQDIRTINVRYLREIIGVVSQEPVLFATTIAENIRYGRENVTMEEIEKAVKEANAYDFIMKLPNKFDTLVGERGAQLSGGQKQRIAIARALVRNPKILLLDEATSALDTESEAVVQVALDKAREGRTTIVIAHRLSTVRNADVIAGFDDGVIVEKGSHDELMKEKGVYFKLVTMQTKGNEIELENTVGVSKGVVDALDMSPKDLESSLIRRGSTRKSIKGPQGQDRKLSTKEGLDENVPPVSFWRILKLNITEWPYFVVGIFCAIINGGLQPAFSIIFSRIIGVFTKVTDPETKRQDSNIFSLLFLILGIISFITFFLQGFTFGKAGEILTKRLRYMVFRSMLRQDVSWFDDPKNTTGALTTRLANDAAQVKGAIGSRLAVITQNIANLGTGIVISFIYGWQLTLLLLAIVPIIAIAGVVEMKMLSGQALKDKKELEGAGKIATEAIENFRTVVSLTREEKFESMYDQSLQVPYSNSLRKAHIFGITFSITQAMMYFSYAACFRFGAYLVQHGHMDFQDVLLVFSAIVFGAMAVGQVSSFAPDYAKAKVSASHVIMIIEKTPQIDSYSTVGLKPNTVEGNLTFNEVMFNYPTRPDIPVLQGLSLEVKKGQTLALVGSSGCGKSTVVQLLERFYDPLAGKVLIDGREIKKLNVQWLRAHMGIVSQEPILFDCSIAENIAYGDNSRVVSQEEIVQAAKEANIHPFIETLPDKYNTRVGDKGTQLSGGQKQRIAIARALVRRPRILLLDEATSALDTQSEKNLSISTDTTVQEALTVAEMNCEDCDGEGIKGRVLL

Question: How did the “Inhibition of luminal P-gp (NBD-CSA transport)” value [1] turn out when C/C=C/C[C@@H](C)C(=O)[C@H]1C(=O)N[C@@H](C(C)C)C(=O)N(C)CC(=O)N(C)[C@@H](CC(C)C)C(=O)N[C@@H](C(C)C)C(=O)N(C)[C@@H](CC(C)C)C(=O)N[C@@H](C)C(=O)N[C@H](C)C(=O)N(C)[C@@H](CC(C)C)C(=O)N(C)[C@@H](CC(C)C)C(=O)N(C)[C@@H](C(C)C)C(=O)N1C [PSC-833] was run?
Answer: inhibited

Question: For C[C@H]1[C@H](OC(=O)CCC(=O)O)O[C@@H]2O[C@@]3(C)CC[C@H]4[C@H](C)CC[C@@H]1[C@@]24OO3 [Artesunate, artesunate], which “Dead = number of dead embryos up to 48 hpf” value (shortened to “Dead = number”) ([2]; 25 μg/ml, N=20 embryos) is on record?
Answer: 1

Question: What about the “Dead = number” value ([2]; 50 μg/ml, N=20 embryos) of the same molecule?
Answer: 1

Question: And the “Dead = number” value ([2]; 100 μg/ml, N=20 embryos)?
Answer: 1

Question: And the “Dead = number” value ([2]; 200 μg/ml, N=10 embryos)?
Answer: 1

Question: What about the Anti-angiogenic effect ([2]; overall assessment over the dose range, result in words) of the same molecule?
Answer: dose-dependent anti-angiogenic effects

Question: And the “P-gp inhibition (calcein accumulation)” value (P-gp)?
Answer: do not act as P-gp inhibitors

Question: C[C@@H]1CC[C@H]2[C@@H](C)C(=O)O[C@@H]3O[C@@]4(C)CC[C@@H]1[C@]32OO4 [Compound 1, artemisinin] was tested. Which “P-gp inhibition (calcein accumulation)” value (P-gp) did it give?
Answer: do not act as P-gp inhibitors

Question: Which results are given for CC1=CO[C@@H]2O[C@@]3(C)CC[C@H]4[C@H](C)CC[C@@H]1[C@@]24OO3 [Compound 4, anhydrodihydroartemisinin]?
Answer: Dead = number of dead embryos up to 48 hpf ([2]; 50 μg/ml, N=10 embryos): 2; Dead = number of dead embryos up to 48 hpf ([2]; 75 μg/ml, N=10 embryos): 5

Question: Which results are given for Cc1cc(C)c(/C=C2\C(=O)Nc3ccccc32)[nH]1 [SU5416]?
Answer: Formation of ISVs at 28 hpf ([2]; 10 μg/ml, 28 hpf, result in words): completely blocked formation of ISVs; ISV sprouting at 48 hpf ([2]; 10 μg/ml, 48 hpf, compared to control embryos, result in words): sprouted only minimally; Heart rate ([2]; 10 μg/ml, result in words): not affected; Oedema ([2]; 10 μg/ml, result in words): rarely observed
